System: U2OS
Assay: Multiplex assay against U2OS
Type: toxicity, cell-based
Details: human
Procedure, shortened: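 Tubulin, mitochondrial-mass and membrane-permeability phenotypes are per cents of healthy-nucleus cells. Cells were gated by CellPathfinder machine learning into Hoechst high-intensity objects or normal cells, normal cells into healthy, pyknosed or fragmented nuclei, and pyknosed cells into mitotic or apoptotic. Before that, live cells stained at seeding with Hoechst33342, BioTracker Green Microtubule Cytoskeleton Dye, MitoTracker Red and Annexin V Alexa Fluor 680 were imaged on a CQ1 microscope at 37°C and 5% CO2 after compound addition.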

[1] = 12 h, 1 µM, compound concentration 1 uM, replicate 1
[2] = 12 h, 1 µM, compound concentration 1 uM, replicate 2
[3] = 12 h, 10 µM, compound concentration 10 uM, replicate 1
[4] = 12 h, 10 µM, compound concentration 10 uM, replicate 2
[5] = 24 h, 1 µM, compound concentration 1 uM, replicate 1
[6] = 24 h, 1 µM, compound concentration 1 uM, replicate 2
[7] = 24 h, 10 µM, compound concentration 10 uM, replicate 1
[8] = 24 h, 10 µM, compound concentration 10 uM, replicate 2

N#Cc1cnc(Nc2cc(NC[C@H]3CNCCO3)c(C(F)(F)F)cn2)cn1 [SRA-737]
Population Apoptotic (%) [1]: 18% | Population Fragmented Nuclei (%) [1]: 0% | Population Healthy Nuclei (%) [1]: 89% | Population Hoechst High Intensity Objects (%) [1]: 6% | Population Membrane Permeable-Phenotype (%) [1]: 7% | Population Mitochondria Different-Phenotype (%) [1]: 14% | Population Mitotic Cells (%) [1]: 81% | Population Normal (%) [1]: 93% | Population Pyknosed Nuclei (%) [1]: 9% | Population Tubulin-Different-Phenotype (%) [1]: 26% | Total Cell Count [1]: 249 | Population Apoptotic (%) [2]: 16% | Population Fragmented Nuclei (%) [2]: 4% | Population Healthy Nuclei (%) [2]: 90% | Population Hoechst High Intensity Objects (%) [2]: 9% | Population Membrane Permeable-Phenotype (%) [2]: 10% | Population Mitochondria Different-Phenotype (%) [2]: 18% | Population Mitotic Cells (%) [2]: 83% | Population Normal (%) [2]: 90% | Population Pyknosed Nuclei (%) [2]: 4% | Population Tubulin-Different-Phenotype (%) [2]: 30% | Total Cell Count [2]: 142 | Population Apoptotic (%) [3]: 50% | Population Fragmented Nuclei (%) [3]: 5% | Population Healthy Nuclei (%) [3]: 87% | Population Hoechst High Intensity Objects (%) [3]: 4% | Population Membrane Permeable-Phenotype (%) [3]: 11% | Population Mitochondria Different-Phenotype (%) [3]: 9% | Population Mitotic Cells (%) [3]: 50% | Population Normal (%) [3]: 95% | Population Pyknosed Nuclei (%) [3]: 6% | Population Tubulin-Different-Phenotype (%) [3]: 15% | Total Cell Count [3]: 193 | Population Apoptotic (%) [4]: 23% | Population Fragmented Nuclei (%) [4]: 4% | Population Healthy Nuclei (%) [4]: 85% | Population Hoechst High Intensity Objects (%) [4]: 9% | Population Membrane Permeable-Phenotype (%) [4]: 15% | Population Mitochondria Different-Phenotype (%) [4]: 7% | Population Mitotic Cells (%) [4]: 76% | Population Normal (%) [4]: 90% | Population Pyknosed Nuclei (%) [4]: 10% | Population Tubulin-Different-Phenotype (%) [4]: 16% | Total Cell Count [4]: 143 | Population Apoptotic (%) [5]: 5% | Population Fragmented Nuclei (%) [5]: 0% | Population Membrane Permeable-Phenotype (%) [5]: 5% | Population Mitochondria Different-Phenotype (%) [5]: 12% | Population Mitotic Cells (%) [5]: 94% | Population Pyknosed Nuclei (%) [5]: 5% | Population Tubulin-Different-Phenotype (%) [5]: 31% | Total Cell Count [5]: 330 | Population Apoptotic (%) [6]: 0% | Population Fragmented Nuclei (%) [6]: 2% | Population Healthy Nuclei (%) [6]: 93% | Population Hoechst High Intensity Objects (%) [6]: 3% | Population Membrane Permeable-Phenotype (%) [6]: 6% | Population Mitochondria Different-Phenotype (%) [6]: 23% | Population Mitotic Cells (%) [6]: 100% | Population Normal (%) [6]: 96% | Population Pyknosed Nuclei (%) [6]: 4% | Population Tubulin-Different-Phenotype (%) [6]: 38% | Total Cell Count [6]: 179 | Population Apoptotic (%) [7]: 18% | Population Fragmented Nuclei (%) [7]: 4% | Population Healthy Nuclei (%) [7]: 88% | Population Hoechst High Intensity Objects (%) [7]: 4% | Population Membrane Permeable-Phenotype (%) [7]: 8% | Population Mitochondria Different-Phenotype (%) [7]: 10% | Population Mitotic Cells (%) [7]: 81% | Population Normal (%) [7]: 95% | Population Pyknosed Nuclei (%) [7]: 6% | Population Tubulin-Different-Phenotype (%) [7]: 19% | Total Cell Count [7]: 243 | Population Apoptotic (%) [8]: 50% | Population Fragmented Nuclei (%) [8]: 5% | Population Healthy Nuclei (%) [8]: 87% | Population Hoechst High Intensity Objects (%) [8]: 8% | Population Mitochondria Different-Phenotype (%) [8]: 19% | Population Mitotic Cells (%) [8]: 50% | Population Normal (%) [8]: 91% | Population Tubulin-Different-Phenotype (%) [8]: 12% | Total Cell Count [8]: 168

Reference: ChEMBL document CHEMBL4689842, “EUbOPEN Chemogenomics Library wave 1” (2021)
